Screening data: PubChem, several laboratories
NTR1 ag – activates human neurotensin receptor 1 | NTR1-U2OS beta-arrestin-GFP spot imaging, agonist mode | 0.17% of 330,000 active | activation, % at 20 µM;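 active = activation at or above 40% of the spot to cytoplasm intensity ratio, with at least 20 cells analyzed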
Target sequence (P30989 whole entry, looked up): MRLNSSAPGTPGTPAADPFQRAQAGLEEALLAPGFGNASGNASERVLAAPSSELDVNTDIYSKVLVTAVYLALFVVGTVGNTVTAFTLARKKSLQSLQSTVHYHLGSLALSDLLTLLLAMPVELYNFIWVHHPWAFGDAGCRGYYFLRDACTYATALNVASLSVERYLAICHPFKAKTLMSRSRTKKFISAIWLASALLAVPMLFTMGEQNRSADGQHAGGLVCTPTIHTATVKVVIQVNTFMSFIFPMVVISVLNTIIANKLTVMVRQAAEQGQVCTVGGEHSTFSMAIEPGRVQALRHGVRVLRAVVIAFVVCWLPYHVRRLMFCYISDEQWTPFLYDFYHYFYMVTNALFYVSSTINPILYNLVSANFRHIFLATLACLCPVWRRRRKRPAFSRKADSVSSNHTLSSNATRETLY
TAAR1 ag – human TAAR1 agonism | CHO RD-HGA16 TAAR1, Fluo-8 calcium fluorescence; vehicle wells 0%, saturating PEA agonist 100% | activation, % at 3 µM | Q96RJ0 | AID 624467 | 0.99% of 360,000 active;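 active = activation above the mean activation of all test compounds in the run plus 3 SD, cut at about 38% in these data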
Target sequence (Q96RJ0 whole entry, looked up): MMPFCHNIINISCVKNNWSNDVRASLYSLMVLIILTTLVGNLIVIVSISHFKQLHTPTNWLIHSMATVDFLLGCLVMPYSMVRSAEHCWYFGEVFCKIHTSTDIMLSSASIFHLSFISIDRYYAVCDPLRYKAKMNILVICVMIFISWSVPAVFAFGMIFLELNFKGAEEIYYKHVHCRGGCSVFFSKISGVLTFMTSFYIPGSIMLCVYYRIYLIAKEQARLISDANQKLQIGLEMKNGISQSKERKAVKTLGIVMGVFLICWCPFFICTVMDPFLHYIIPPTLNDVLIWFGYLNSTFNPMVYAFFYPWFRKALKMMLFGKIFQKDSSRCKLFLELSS
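Signal – calcium-sensitive Fluo-8 signal, excitation 470-495, emission 515-575 nm · System – RD-HGA16 (CHO) cells co-expressing Gα16 and hTAAR1 · Incubation – 17-24 h seeding, 75 min 37 °C dye, 30 min RT · Compound dosing – 3 µM single concentration · Repeats – no replicates (n 1)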
CHO parental Ca – counter-screen for OX1R antagonists: effect in parental CHO cells | parental CHO-K1, ATP-induced calcium, Fluo-8 fluorescence | inhibition, % at 5.6 µM | 0.63% of 330,000 active;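 active = inhibition above that plate's mean sample inhibition plus 3 SD, cut at about 26% in these data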
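Assay system – parental CHO cells · Reagent – ATP stimulus · Detection – intracellular calcium via Fluo-8 no-wash fluorescent dye · Evaluation – percent inhibition of ATP-evoked calcium rise, normalized to controls · Controls – ATP wells versus no-ATP DMSO wells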
OX1R antag-1 – OX1R (human) antagonism | O43613 | OX1R-expressing cells, FRET antagonist read-out | inhibition, % at 6.6 µM | 1.8% of 330,000 active; in the data active = inhibition mostly above about 38%, no sharp cut-off; inactive = mostly below about 40%
OX1R antag-2 – blocks the human orexin 1 receptor; O43613; CHO/OX1R cells, Fluo-8 calcium fluorescence, orexin A; inhibition, % at 5 µM; 0.43% of 330,000 active;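 active = inhibition above its plate's threshold, mean inhibition of all tested compounds on the plate plus 3 SD, cut at about 37% in these data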
TAAR1 antagonist – human TAAR1 antagonism. CHO RD-HGA16 TAAR1, Fluo-8 calcium fluorescence, antagonist. inhibition, % at 3 µM. 1.5% of 360,000 active. AID 624466;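 active = inhibition above a per-plate cutoff, the mean inhibition of test compounds on that plate plus 3 SD, cut at about 49% in these data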
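Test system: RD-HGA16 CHO cells with stable hTAAR1 and Gα16 / Probe or stimulus: EC80 β-phenethylamine stimulus / Times: seeding 17-24 h prior, 75-min 37 °C, 30-min RT dye loading / Detection: Fluo-8 calcium-sensitive fluorescence / Read-out basis: % inhibition scaled between DMSO and EC80 PEA controls / Repeats: singlicate, one well per test compound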
TAAR1 nonsel count – counter-screen for TAAR1 antagonists: nonselective antagonists; inhibition, % at 3 µM; shares compounds with TAAR1 antagonist; 77% of 2,400 active; counterscreen cell line, calcium fluorescence, antagonist mode; AID 651780; in the data active = inhibition above about 22%;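 note: CHO-Ga16 host cells stimulated with ATP at an EC80 level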
TAAR1 antag conf – confirmation of human TAAR1 antagonists | 40% of 2,400 active | shares compounds with TAAR1 antagonist | AID 651785 | TAAR1-expressing cells, fluorescence antagonist read-out | inhibition, % at 3 µM; in the data active = inhibition above about 49%;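 note: CHO-Ga16 host cells challenged with agonist PEA near its EC80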
Ga16 ag counter-1 – nonselective Ga16 agonism, counter-screen. activation, % at 3 µM. shares compounds with TAAR1 antagonist. Ga16-expressing cells, calcium fluorescence, agonist counterscreen. 18% of 2,400 active; in the data active = activation above about 12%
TAAR1 ag counter – counter-screen for human TAAR1 antagonists: TAAR1 agonists; activation, % at 3 µM; shares compounds with TAAR1 antagonist; AID 651955; hTAAR1 cell line, fluorescence activation, agonist mode; 2% of 2,400 active; in the data active = activation above about 37%;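 note: CHO cells stably expressing TAAR1 with calcium dye readout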
TAAR1 ag conf – confirmation of human TAAR1 agonists | shares compounds with TAAR1 ag | activation, % at 3 µM | CHO RD-HGA16 TAAR1, Fluo-8 calcium fluorescence; scaled: DMSO 0%, maximal phenethylamine 100% | 82% of 2,400 active;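 active = activation above a cutoff set at the run's mean compound activation plus 3 SD, cut at about 39% in these data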
Ga16 ag counter-2 – nonselective agonist in parental cells, TAAR1 agonist counter-screen; CHO-Ga16 parental, Fluo-8 calcium fluorescence; normalized to maximal ATP response, DMSO zero; shares compounds with TAAR1 ag; activation, % at 3 µM; AID 651787; 50% of 2,400 active;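 active = activation above the run cutoff, the mean activation over all tested wells plus 3 SD, cut at about 12% in these data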
TAAR1 desens – human TAAR1 agonist that also desensitizes the receptor; inhibition, % at 3 µM; CHO RD-HGA16 hTAAR1, Fluo-8 calcium, beta-PEA response inhibition; 46% of 2,400 active; shares compounds with TAAR1 ag;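 active = inhibition above the run cutoff, the mean inhibition of all test compounds plus 3 SD, cut at about 49% in these data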;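 note: beta-PEA stimulus applied at its EC80; loss of beta-PEA calcium signal after compound pretreatment read as receptor desensitization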
Ga16 antag count – nonselective Ga16 antagonist in TAAR1 agonist counter-screen. shares compounds with TAAR1 ag. CHO-Ga16 ATP-induced calcium, Fluo-8 fluorescence. inhibition, % at 3 µM. 39% of 2,400 active;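 active = inhibition above the plate's mean compound inhibition plus 3 SD, computed per plate, cut at about 22% in these data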
Hits are given with their value; 0 = inactive; - = no result given. An excerpt weighted towards active compounds, which were near 4% of everything screened.

SMILES	NTR1 ag	TAAR1 ag	CHO parental Ca	OX1R antag-1	OX1R antag-2	TAAR1 antagonist	TAAR1 nonsel count	TAAR1 antag conf	Ga16 ag counter-1	TAAR1 ag counter	others
CN1C(=O)[C@@]2(O[C@H]3[C@H]4C=C[C@@H]([C@H]5C(=O)N(Cc6ccccc6)C(=O)[C@@H]45)N3C3=C2C(=O)CC3)c2ccccc21	-	0	-	-	-	0	-	-	-	-
COc1ccc(NC(=O)Nc2ccc3c(c2)CCC3)cc1OC	0	0	0	0	0	0	-	-	-	-
CC(C)(Oc1ccc(Cl)cc1)C(=O)NCC(c1cccs1)N1CCOCC1 (stereo unspecified)	0	0	0	0	0	58.2	0	0	0	0
COc1cc2c(cc1OC)CN(C(=S)Nc1ccccc1)CC2	0	0	0	0	0	0	-	-	-	-
O=C(NCc1ccccc1)C(c1ccc(F)cc1)N(Cc1cccs1)C(=O)c1cnccn1 (stereo unspecified)	0	0	0	0	0	52	31	0	0	0
Cc1c(C(=O)N2CCc3ccccc3C2)oc2ccc(S(=O)(=O)N3CC(C)CC(C)C3)cc12 (stereo unspecified)	0	-	0	0	0	-	-	-	-	-	Ga16 ag counter-2=0;Ga16 antag count=0
CCOc1ccccc1N1CC(O)=C(c2nc3ccccc3s2)C1=N	0	0	0	0	0	66	26	0	12	0
Brc1ccc([C@H]2C=C[C@H]3CCCN4CC[C@H]2[C@@H]3[C@]42CO2)cc1	-	0	-	-	-	0	-	-	-	-
COc1ccc(C23CC4CC(CC(C4)C2)C3)cc1C(=O)NCCN(C)C	0	46	0	0	0	0	-	-	-	-	TAAR1 ag conf=54;Ga16 ag counter-2=21;TAAR1 desens=0;Ga16 antag count=0
CC(C)CC(OC(=O)c1nsc(Cl)c1Cl)C(=O)NCC1CCCO1 (stereo unspecified)	0	0	0	0	0	0	-	-	-	-
O=C(O)c1ccccc1NC(=O)C(c1ccccc1)c1ccccc1	0	0	0	0	0	0	-	-	-	-
Cc1c(-c2ccccc2)oc2c(C(=O)OCC(=O)Nc3cccc(F)c3)cccc2c1=O	0	0	0	0	0	63	33	64	0	0
Cc1ccc(CNS(=O)(=O)c2ccc3c(c2)n(C)c(=O)n3C)cc1	0	0	0	0	0	0	-	-	-	-
Cc1c(C(c2ccc(F)cc2)c2c(C)n(C)n(-c3ccccc3)c2=O)c(=O)n(-c2ccccc2)n1C	0	0	0	0	0	0	-	-	-	-
CCOc1ccccc1N(C(=O)c1snc(C(N)=O)c1N)C(C(=O)NCc1ccccc1)c1ccc(O)cc1 (stereo unspecified)	0	0	-	-	-	0	-	-	-	-
CCCn1c(O)c(N=NC(=O)CNC(=O)c2cccnc2)c2ccccc21	0	0	0	0	0	0	-	-	-	-
CCOC(=O)C(C(=O)OCC)c1cc(Br)c2noc3c2c1C(=O)c1ccccc1-3	0	59.2	38.5	0	0	72.7	-	-	-	-	TAAR1 ag conf=66.2;Ga16 ag counter-2=62.1;TAAR1 desens=86.7;Ga16 antag count=85.4
Nc1cc(OC(=O)c2c(F)cccc2Cl)nn1S(=O)(=O)c1ccccc1	0	54	0	0	0	0	-	-	-	-	TAAR1 ag conf=51;Ga16 ag counter-2=22;TAAR1 desens=0;Ga16 antag count=0
O=C(Cn1nnc(-c2ccccc2F)n1)Nc1ccc2c(c1)OCO2	0	0	0	0	0	0	-	-	-	-
O=C(CCl)Nc1ncc(S(=O)(=O)c2ccc([N+](=O)[O-])cc2)s1	0	0	0	0	0	0	-	-	-	-
COc1cc(NC(=O)c2cc3ccccc3cc2OC)ccc1NC(=O)c1cccs1	0	0	0	0	0	85	23	51	0	0
CCS(=O)(=O)N(C)C[C@@H]1OCc2ccccc2-c2c(n(C)c3ccccc23)C(=O)N([C@H](C)CO)C[C@@H]1C	-	0	-	-	-	0	-	-	-	-
Cc1ccccc1-n1c(=O)cc(N2CCc3ccccc3C2)[nH]c1=O	0	92.0	0	0	0	54.1	-	-	-	-	TAAR1 ag conf=96.7;Ga16 ag counter-2=0;TAAR1 desens=79.5;Ga16 antag count=0
CCCCc1c(-c2ccccc2Br)ncn1CCc1ccccc1OC	-	70	-	-	-	83	-	-	-	-	TAAR1 ag conf=73;Ga16 ag counter-2=0;TAAR1 desens=82;Ga16 antag count=39
O=c1c2ccccc2nc(-c2ccco2)n1Cc1ccccc1	0	0	0	0	0	0	-	-	-	-
SMILES	NTR1 ag	TAAR1 ag	CHO parental Ca	OX1R antag-1	OX1R antag-2	TAAR1 antagonist	TAAR1 nonsel count	TAAR1 antag conf	Ga16 ag counter-1	TAAR1 ag counter	others
O=C(Cc1ccccc1)Nc1ccc(N2CCOCC2)cc1	0	0	0	0	0	0	-	-	-	-
CCOC(=O)C1=C[C@@H](CC)N(S(=O)(=O)c2ccc([N+](=O)[O-])cc2)[C@H]1c1ccccc1	-	0	-	-	-	72	30	0	0	0
COc1ccc(S(=O)(=O)Cc2ccc(C(=O)N3CCc4ccccc4C3)o2)cc1	0	61.1	0	0	0	61.0	-	-	-	-	TAAR1 ag conf=91.5;Ga16 ag counter-2=23.1;TAAR1 desens=75.9;Ga16 antag count=0
Oc1ccccc1C1=Nc2nc3ccccc3n2C(c2ccccc2)C1 (stereo unspecified)	0	0	0	0	0	53.8	31.2	0	0	0
CCCCc1c(-c2ccccc2OC)ncn1CCc1cccc(F)c1	-	69	-	-	-	0	-	-	-	-	TAAR1 ag conf=66;Ga16 ag counter-2=0;TAAR1 desens=74;Ga16 antag count=0
N#Cc1cc(O)c(-n2nnc3ccccc32)cc1C#N	0	0	0	0	0	0	-	-	-	-
O=C1N[C@@H](Cc2ccccc2)C(=O)N2[C@H]1CSCCS2(=O)=O	-	0	-	-	-	0	-	-	-	-
O=C(CCC(=O)N/N=C/c1ccccc1O)NCc1ccccc1	0	42	0	0	0	0	-	-	-	-	TAAR1 ag conf=57;Ga16 ag counter-2=0;TAAR1 desens=0;Ga16 antag count=0
CCc1nc2ccc(C(=O)NCc3ccc4c(c3)OCO4)cn2c1N(C)CCC(C)C	-	0	-	-	-	67	0	0	0	0
COc1ccc(C2=NOC(Cn3nc(C(=O)NCc4ccco4)cc3-c3ccccc3)C2)cc1 (stereo unspecified)	0	0	0	0	0	66	34	56	0	0
